The record followed here is article PMC9291769 (Chemmedchem, 2021).

“And” between values parts separate entries of the source, which are not always exact repeats. Identical values can stand only once.

The target in data set [1] is recombinant form of human IDO1 (rhIDO1) (Homo sapiens, UniProt P14902). The data set can be described thus: rhIDO1 enzymatic assay. Type of data set: biochemical. The settings on record: read-out: rhIDO1 inhibition. In a few lines:
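Recombinant human IDO1 inhibitor-screening kit: 10 µM test compound in complete reaction buffer, 45 min at 37 °C. Stopped with 30% (w/v) CCl₃COOH, heated 50 °C for 15 min and centrifuged. Supernatant was mixed 1:1 with 2% p-dimethylaminobenzaldehyde in acetic acid, and kynurenine pigment read at 490 nm. The kit's positive inhibition control was included. Mean ± SEM, three experiments in triplicate.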

The next data set has as its target TDO (P1.TDO) (Homo sapiens, UniProt P48775). Kind of data set: IDO1 and TDO selectivity assay, P1.TDO cells. In kind it is cell-based. The settings on record: 10 μM, 16 h. In a few lines: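 Mouse mastocytoma P815-derived P1.HTR cells, stably electroporated with a human TDO plasmid and selected in puromycin, grown in IMDM with 1 mM glutamine and penicillin/streptomycin, used at ≤10th passage. Cells incubated 16 h with 10 μM test compound; DMSO vehicle as control. Supernatant L-Kyn measured by HPLC-UV (C18 column) against a calibration curve, detection limit 0.05 μM. Triplicate.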

The next data set addresses IDO1 (Homo sapiens, UniProt P14902). The data set can be described thus: Cellular IDO1 inhibition. In kind it is cell-based. To be noted: A375 cell line, IFN-γ, 48 h. In a few lines:
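A375 cells (0.5×10^5/well) were grown overnight, then given test compound (serial dilutions 0.01–30 µM, or single 10 µM) with human IFN-γ (500 U/mL final) and 0.1% DMSO for 48 h. Medium was deproteinized with 20% CCl₃COOH. L-Kyn was quantified by C18 HPLC at 330 nm against a calibration curve; % inhibition was taken versus basal levels. IC50s came from concentration-response curves, ≥3 experiments in triplicate.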

The nature of data set [2]: In vitro metabolic stability in rat liver S9 fraction. In kind it is in vitro ADME. To be noted: rat liver S9 with NADPH, 5 μM substrate, 37 °C. In a few lines: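 Pooled male Sprague Dawley rat liver S9 (1.5 mg/mL final protein) was used in 50 mM Tris pH 7.4 with 3.3 mM MgCl₂, 1.3 mM β-NADP, 3.3 mM glucose 6-phosphate, 0.4 U/mL G6PDH and 1% acetonitrile. Test compound was 5 µM, shaken 60 min at 37 °C. Controls lacked S9 or cofactors. Reactions were stopped with ice-cold acetonitrile and centrifuged; residual substrate was measured.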

The target of the next data set is holo-IDO1 (Homo sapiens, UniProt P14902). Kind of data set: Heme detection. To be noted: 1 μM holo-IDO1, 120 min, 37 °C; VS9 different concentrations, epacadostat 20 μM. In kind it is binding. Put shortly:
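1 µM holo-IDO1 in 100 mM potassium phosphate (pH 7.2) with 1 mM CHAPS was incubated with varying test-compound concentrations, or 20 µM reference inhibitor, for 120 min at 37 °C. Samples were diluted 100-fold, and free heme was measured with a hemin detection kit at 570 nm. Values are relative to untreated, mean of n=3 ± SD.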

The nature of the next data set: MTT cell viability assay. Type of data set: cell-based, human. The settings on record: human, A375 cells, Cell viability [%] @ 10 μM±SD. Put shortly: (§1)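 A375 cells were kept in high-glucose DMEM with 10% heat-inactivated FBS, 2 mM L-glutamine and pen/strep. Cells were seeded at 0.5×10^5/well and exposed to 10 µM test compound for 48 h at 37 °C, 5% CO₂, then given MTT. Viability = 100(x−y)/(z−y), where x, y and z are absorbance of treated, resting and untreated cells. Mean ± SD, ≥3 experiments in triplicate.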
On the technique in general: Tetrazolium dyes change colour on reduction, which living cells bring about.

The next data set relates to A375 cells. The data set can be described thus: MTT cell viability assay. In kind it is cell-based, human. The settings on record: 48 h. Put shortly: as §1

One may read the inhibition as the share of the control response that was lost under treatment. The IC50 is the concentration that inhibits the measured activity by half. As a reminder, the viability is a per cent measure of how many cells are alive, often set against a control. High values mean better survival, low ones a greater loss of cells.

Sequence of IDO1 (P14902 whole entry): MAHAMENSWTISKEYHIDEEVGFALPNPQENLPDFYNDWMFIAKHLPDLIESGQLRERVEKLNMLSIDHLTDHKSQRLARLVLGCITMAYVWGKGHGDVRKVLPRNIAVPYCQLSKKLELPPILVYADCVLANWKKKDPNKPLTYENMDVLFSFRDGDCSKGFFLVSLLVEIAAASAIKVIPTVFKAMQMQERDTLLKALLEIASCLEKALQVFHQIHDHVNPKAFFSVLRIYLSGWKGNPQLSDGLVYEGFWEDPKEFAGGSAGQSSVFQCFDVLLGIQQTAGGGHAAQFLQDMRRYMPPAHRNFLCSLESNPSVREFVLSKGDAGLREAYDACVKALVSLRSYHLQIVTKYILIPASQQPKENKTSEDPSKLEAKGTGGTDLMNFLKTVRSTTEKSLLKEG
Sequence of holo-IDO1 (P14902 whole entry): as above
Sequence of recombinant form of human IDO1 (rhIDO1) (P14902 whole entry): as above
Sequence of TDO (P1.TDO) (P48775 whole entry): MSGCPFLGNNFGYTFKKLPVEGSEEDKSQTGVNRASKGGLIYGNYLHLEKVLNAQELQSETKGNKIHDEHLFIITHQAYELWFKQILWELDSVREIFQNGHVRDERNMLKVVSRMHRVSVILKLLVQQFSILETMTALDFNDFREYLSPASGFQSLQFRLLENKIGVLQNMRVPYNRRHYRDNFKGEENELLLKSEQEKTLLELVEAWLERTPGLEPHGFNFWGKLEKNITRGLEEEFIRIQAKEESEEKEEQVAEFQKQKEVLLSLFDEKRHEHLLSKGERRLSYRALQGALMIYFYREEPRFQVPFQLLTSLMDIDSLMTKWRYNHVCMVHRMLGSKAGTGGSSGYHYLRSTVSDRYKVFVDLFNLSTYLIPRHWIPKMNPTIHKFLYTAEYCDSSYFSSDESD

For the molecule `O=C(NCc1nnc2ccc(C(F)(F)F)cn12)c1cccc2cn[nH]c12` [Compound 2, N‐((6‐(Trifluoromethyl)‐[1,2,4]triazolo[4,3‐a]pyridin‐3‐yl)methyl)‐1H‐indazole‐7‐carboxamide], the inhibition at 10 µM in data set [1] is 54.6 ± 3.1%. For the same molecule, on TDO (P1.TDO), the “Kyn levels in P1.TDO cells” value was “not able to induce a reduction of Kyn levels in P1.TDO”. On IDO1 (10 μM, L-Kyn by HPLC), the “IDO cellular assay inhibition [%] @ 10 μM±SD” value is reported as 42±9%. Moreover, the half-maximal inhibitory concentration (IC50) at IDO1 (IC50±SD [μM]) was 2.6 µM and 2.8 µM. In data set [2], the “Residual peak area after RLS9 incubation (60 min)” value is recorded as “higher than 99%”. Besides, on holo-IDO1, the “levels of free heme after incubation with IDO1” value is “did not increase the levels of free heme”. In “MTT cell viability assay”, this molecule gave a viability at 48 h, 10 μM of 91 ± 9.9%. Also, the “Cell viability [%] @ 10 μM±SD” value in the data set with A375 cells was determined as 87±18.3%.
